Measurements as given in ChEMBL document CHEMBL1134558, “Discovery of estrogen sulfotransferase inhibitors from a purine library screen” (J Med Chem, 2001).

Target: T1, Sulfotransferase 1E1 (Mus musculus, UniProt P49891)
T1 sequence (P49891 whole entry): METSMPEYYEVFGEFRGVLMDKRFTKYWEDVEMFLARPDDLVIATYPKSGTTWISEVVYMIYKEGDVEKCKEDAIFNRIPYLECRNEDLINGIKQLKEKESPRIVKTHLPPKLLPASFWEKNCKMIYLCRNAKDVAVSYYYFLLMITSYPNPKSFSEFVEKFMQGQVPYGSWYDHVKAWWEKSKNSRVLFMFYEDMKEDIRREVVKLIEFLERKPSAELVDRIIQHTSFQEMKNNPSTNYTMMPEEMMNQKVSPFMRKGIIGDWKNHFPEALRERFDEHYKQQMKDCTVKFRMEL
Assay: Inhibition of estrogen sulfotransferase (EST) in TLC radiolabel transfer assay
Procedure, shortened: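 Murine EST expressed and purified as an N-terminal GST fusion. Transfer of ³⁵S-sulfate from ³⁵S-PAPS to estrone acceptor; extent of reaction measured by TLC separation and phosphorimaging. IC50 values taken from this radiolabel transfer assay. In the screen each compound was tested at 100 μM, with >70% inhibition scored as a hit.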

| Structure (SMILES) | IC50 [µM] |
| --- | --- |
| COc1ccc(CNc2nc(NCc3ccccc3)nc3c2ncn3CCO)cc1 | 30 |
| CC(O)CNc1nc(NCC(N)=O)nc2c1ncn2C (configuration not stated) | 60 |
| COc1ccc(CNc2nc(N[C@H](CO)CC(C)C)nc3c2ncn3C(C)C)cc1 | 60 |
| Cn1cnc2c(NCc3ccccc3N)nc(NCC(N)=O)nc21 | 30 |
| COc1ccc(CNc2nc(N3CCN(C)CC3)nc3c2ncn3C(C)C)cc1 | 80 |
| CC(C)n1cnc2c(NCc3ccc(N)cc3)nc(NCCCCC(=O)C3CSC(=O)N3)nc21 (configuration not stated) | 72 |
| COc1ccc(CNc2nc(N3CCCCCC3)nc3c2ncn3C(C)C)cc1 | 0.5 |
| Cn1cnc2c(N(CCO)CCNCCO)nc(NCC(N)=O)nc21 | 100 |
| Cn1cnc2c(NCc3ccc(Cl)cc3)nc(NCC(N)=O)nc21 | 35 |
| Cn1cnc2c(N(CCO)CCO)nc(NCC(N)=O)nc21 | > 200 |
| O=[N+]([O-])c1ccc(CNc2nc(NCC3CCCCC3)c3ncn(CCO)c3n2)cc1 | > 200 |
| Cn1cnc2c(NCc3cc(Cl)cc(Cl)c3)nc(NCC(N)=O)nc21 | 60 |
